The target in assay [1] is T1, ERRα (Homo sapiens, UniProt P11474).
T1 sequence (P11474 1-423): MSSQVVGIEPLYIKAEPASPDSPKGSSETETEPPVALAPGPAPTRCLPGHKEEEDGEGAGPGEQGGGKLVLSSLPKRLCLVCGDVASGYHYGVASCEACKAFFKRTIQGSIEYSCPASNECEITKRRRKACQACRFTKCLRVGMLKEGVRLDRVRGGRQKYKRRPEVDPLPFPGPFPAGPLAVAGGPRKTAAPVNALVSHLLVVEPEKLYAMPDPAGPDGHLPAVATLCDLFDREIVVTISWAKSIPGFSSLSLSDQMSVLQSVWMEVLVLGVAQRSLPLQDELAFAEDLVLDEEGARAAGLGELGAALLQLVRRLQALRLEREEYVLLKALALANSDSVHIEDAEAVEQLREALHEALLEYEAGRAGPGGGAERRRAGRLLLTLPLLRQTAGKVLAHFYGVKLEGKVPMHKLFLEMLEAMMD
As to the kind of experiment: AAB-Luc cells stably expressing ERRα luciferase reporter. The class given is cell-based. The method in brief: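 HEK293T cells were stably transduced at MOI 7 with a lentiviral AAB-GFP-Luc reporter. AAB is the ERRα response element, and the vector carries GFP and luciferase markers. The ERRα luciferase reporter read-out was multiplexed with a cell-viability assay. Test compounds were screened in three independent experiments.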
Background: A reporter such as luciferase makes a cellular process visible.

For another assay, the system named is ERγ. The experiment in a line: Expression of other nuclear hormone receptors: ERγ. The assay is classed as cell-based. The conditions noted are these: Figure S3.
The next assay has as its system ERRγ. As to the kind of experiment: Real-time PCR, transcriptional level of ERRγ. The class given is cell-based. The conditions noted are these: 5.0 μM, 24 h incubation. The method in brief:
(§1)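 mRNA was quantified by real-time PCR with SYBR Premix Ex Taq under optimised conditions. Gene expression was normalised to Gapdh as the reference gene.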
For orientation: Quantitative PCR measures a nucleic acid by following its amplification.

A further assay relates to ERα. As to the kind of experiment: Expression of other nuclear hormone receptors: ERα. The class given is cell-based. The conditions noted are these: Figure S3.
The test system of the next assay is PPARγ. As to the kind of experiment: Expression of other nuclear hormone receptors: PPARγ. The conditions noted are these: Figure S3. The assay is classed as cell-based.
Assay [2] concerns ERRα. The experiment in a line: Real-time PCR, transcriptional level of ERRα. The class given is cell-based. The conditions noted are these: 5.0 μM, 24 h incubation. The method in brief:
as §1

Assay [3] has as its target T1, ERRα. As to the kind of experiment: Cellular thermal shift assay. The conditions noted are these: HepG2 cells, concentration as low as 1.0 μM. The class given is cell-based. The procedure, abridged:
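HepG2 cells grown to ~90% confluence were exposed to DMSO or test compound (1.0 or 5.0 μM in fresh medium) for 4 h at 37 °C, 5% CO2. Cells were harvested, washed, resuspended in PBS, split into seven aliquots and heated at 48–60 °C for 3 min. They were then held 10 min at room temperature and freeze-thawed thrice in liquid nitrogen. Lysates were spun 30 min at 4 °C and soluble ERRα was assessed by SDS-PAGE/western blot.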

The test system of assay [4] is FFA-induced HepG2-IR cells. The experiment in a line: Oil red O lipid accumulation, FFA-induced HepG2-IR cells. The conditions noted are these: palmitic acid (FFA) HepG2-IR, 10.0 μM, 48 h. The class given is cell-based. The method in brief: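 HepG2 steatosis models were induced two ways. Line 3 used DMEM with 10% FBS and 1% BSA plus palmitic (0.33 mM) and oleic (0.66 mM) acid, final 1.0 mM, for 24 h. Line 4 used high glucose and insulin. Cells received DMSO or 10.0 μM test compound for 48 h; Erra overexpression and shRNA knockdown served as controls. Cells were formaldehyde-fixed, stained with 0.5% oil red O in isopropanol for 30 min with hematoxylin counterstain, and lipid was quantified.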

The target of assay [5] is T2, ERRα (Homo sapiens, UniProt P11474).
T2 sequence (P11474 193-421 limits assumed): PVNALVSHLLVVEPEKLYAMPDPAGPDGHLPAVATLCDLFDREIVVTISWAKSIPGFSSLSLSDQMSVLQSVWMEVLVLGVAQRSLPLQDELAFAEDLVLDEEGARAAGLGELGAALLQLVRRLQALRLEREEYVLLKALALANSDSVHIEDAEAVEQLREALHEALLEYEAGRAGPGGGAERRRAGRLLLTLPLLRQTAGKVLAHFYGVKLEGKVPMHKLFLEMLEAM
T2 sequence (Q9UBK2 1-798 partner): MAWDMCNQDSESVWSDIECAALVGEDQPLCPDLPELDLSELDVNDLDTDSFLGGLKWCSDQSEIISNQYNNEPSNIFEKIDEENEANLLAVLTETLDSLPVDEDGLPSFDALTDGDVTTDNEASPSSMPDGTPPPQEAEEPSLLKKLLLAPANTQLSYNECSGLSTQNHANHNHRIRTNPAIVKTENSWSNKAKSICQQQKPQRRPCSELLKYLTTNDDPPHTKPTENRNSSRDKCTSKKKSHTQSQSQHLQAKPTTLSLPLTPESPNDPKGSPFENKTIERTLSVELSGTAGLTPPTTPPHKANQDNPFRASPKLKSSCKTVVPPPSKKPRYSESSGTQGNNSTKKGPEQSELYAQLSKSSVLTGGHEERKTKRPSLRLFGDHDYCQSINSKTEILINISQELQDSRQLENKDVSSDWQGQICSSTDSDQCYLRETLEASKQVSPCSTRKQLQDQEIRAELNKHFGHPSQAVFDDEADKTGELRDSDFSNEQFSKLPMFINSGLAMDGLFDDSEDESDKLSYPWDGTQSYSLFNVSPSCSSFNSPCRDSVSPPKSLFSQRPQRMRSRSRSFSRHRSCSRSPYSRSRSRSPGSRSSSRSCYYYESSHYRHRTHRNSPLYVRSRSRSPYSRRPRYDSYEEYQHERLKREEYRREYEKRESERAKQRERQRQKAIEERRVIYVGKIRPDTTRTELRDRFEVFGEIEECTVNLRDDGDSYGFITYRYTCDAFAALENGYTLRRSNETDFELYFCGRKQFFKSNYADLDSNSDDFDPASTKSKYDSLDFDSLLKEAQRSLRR
As to the kind of experiment: Transient transfection mammalian two-hybrid reporter gene assay. The conditions noted are these: 5.0 μM, 24 h incubation, heterologous cell-based reporter assay. The procedure, abridged: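 HEK293T cells were seeded at 10,000/well in DMEM with 10% FBS. After 18–24 h they were lipofected with GAL4-DBD-ERRα-LBD (0.5 ng), pcDNA-PGC-1α (0.5 ng), pFR reporter (25 ng) and pRL-TK Renilla control (3.0 ng). Test compound was added at 5.0 μM 6 h post-transfection for a further 24 h, and firefly/Renilla luciferase was read by dual-luciferase assay.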

The test system of assay [6] is ERRα-targeted genes MCAD, PDK4, ATP5β. As to the kind of experiment: Quantitative real-time PCR of ERRα-targeted genes. The assay is classed as cell-based. The procedure, abridged:
as §1

For orientation: EC50 means the concentration at which the effect is half-maximal. A higher EC50 goes with a need for much substance.

`COc1ccc2c(=O)n(C)c(-c3ccccc3)nc2c1` [Compound 7, 7-methoxy-3-methyl-2-phenyl quinazolin-4(3H)-one] showed an EC50 at ERRα [1] of 2700 nM. In addition, the “Expression of ERγ” value in the assay with ERγ is “not obviously affected”. Further, in the assay with ERRγ, the “Effect on transcriptional level of ERRγ” value is on record as “did not display an obvious effect”. The “Expression of ERα” value in the assay with ERα is listed as “not obviously affected”. The “Expression of PPARγ” value in the assay on PPARγ was “not obviously affected”. Moreover, the “Elevation of transcriptional level of ERRα” value in the assay on ERRα [2] was “approximately 2.5 fold”. Also, the “Thermal degradation of ERRα” value at ERRα [3] is listed as “obviously inhibited thermal degradation of ERRα”. For the same compound, the “Lipid accumulation (oil red O)” value in assay [4] is listed as “significantly alleviated lipid accumulation”. Also, at ERRα [5], the ERRα-driven luciferase activity result is listed as “effectively improved the ERRα-driven luciferase activity”. The “mRNA levels of ERRα downstream genes (MCAD, PDK4, ATP5β)” value in assay [6] is given as “dose-dependently elevated mRNA levels”.

(Values after paper PMC9302452 (ACS Bio & Med Chem Au, 2022).)
